Consider 18 compounds from ChEMBL document CHEMBL1138633, “Synthesis and CYP24 inhibitory activity of 2-substituted-3,4-dihydro-2H-naphthalen-1-one (tetralone) derivatives” (Bioorg Med Chem Lett, 2004).

What is called pIC50 is the IC50 on a negative log10 scale, so that one unit is a factor of ten. A higher pIC50 goes with a small IC50.

The structures appear in SMILES notation. pIC50: −log10 of the molar value. Some results are limits rather than exact numbers.

This experiment addresses T1, 1,25-dihydroxyvitamin D(3) 24-hydroxylase, mitochondrial (Rattus norvegicus, UniProt Q09128).
T1 sequence (Q09128 whole entry): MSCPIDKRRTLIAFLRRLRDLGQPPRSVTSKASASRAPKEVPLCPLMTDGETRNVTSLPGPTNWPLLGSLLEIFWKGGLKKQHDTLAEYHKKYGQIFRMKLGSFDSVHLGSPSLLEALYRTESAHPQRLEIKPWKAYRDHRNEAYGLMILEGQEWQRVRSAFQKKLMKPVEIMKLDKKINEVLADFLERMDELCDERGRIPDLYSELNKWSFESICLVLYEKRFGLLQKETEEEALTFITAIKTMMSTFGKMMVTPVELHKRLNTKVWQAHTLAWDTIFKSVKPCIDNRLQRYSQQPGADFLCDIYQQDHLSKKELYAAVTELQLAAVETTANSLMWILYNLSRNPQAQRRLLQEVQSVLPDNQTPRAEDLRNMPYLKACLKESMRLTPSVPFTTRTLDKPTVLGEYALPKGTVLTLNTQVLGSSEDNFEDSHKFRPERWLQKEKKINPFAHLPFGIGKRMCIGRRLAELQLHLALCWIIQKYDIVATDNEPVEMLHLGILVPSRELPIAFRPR
The experiment can be described thus: Inhibitory activity against 25-hydroxyvitamin D3 24-hydroxylase of rat kidney mitochondria. The gist of the method: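 Substrate was [26,27-methyl-3H]-25-hydroxyvitamin D3, taken from a stock of labelled plus unlabelled 25 µM 25(OH)D3 holding 5 µCi/mL. It was incubated with NADPH and inhibitor at varying concentrations (in acetonitrile) in phosphate buffer pH 7.4, shaking at 37 °C for 30 min. Metabolites were extracted with ethyl acetate and analysed by HPLC with online radioactivity detection, quantified by peak area. Results are % inhibition relative to an acetonitrile control.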

The compound `COc1ccc2c(c1)CCC(Cc1ccc(O)cc1)C2` (stereo not drawn) had a pIC50 of 5.59.
The compound `COc1ccc2c(c1)CCC(Cc1ccc(O)cc1)C2=O` (stereo not drawn) gave a pIC50 of 5.46.
Compound `COc1ccc2c(c1)CCC(Cc1cc(C(F)(F)F)ccc1C(F)(F)F)C2=O` (stereo not drawn) showed a pIC50 of 5.35.
In the case of `O=C1c2ccc(O)cc2CCC1Cc1ccc(-c2ccccc2)cc1` (stereo not drawn), the pIC50 was less than 4.70.
The compound `COc1ccc2c(c1)CC/C(=C\c1cccc(N(C)C)c1)C2=O` showed a pIC50 of less than 4.00.
With `O=C1c2ccc(O)cc2CCC1Cc1ccc(O)cc1` (stereo not drawn), the pIC50 was 5.05.
Compound `O=C1/C(=C/c2ccc(-c3ccccc3)cc2)CCc2cc(O)ccc21` showed a pIC50 of less than 4.00.
For `O=C1/C(=C/c2ccc(O)cc2)CCc2cc(O)ccc21` the value was less than 4.70; for `COc1ccc2c(c1)CC/C(=C\c1ccccc1C)C2=O`, less than 4.70; for `O=C1/C(=C/c2ccccc2-c2ccccc2)CCc2cc(O)ccc21`, less than 4.00.
For the compound `O=C1c2ccc(O)cc2CCC1Cc1ccccc1-c1ccccc1` (stereo not drawn), the pIC50 was 5.68.
`CN(C)c1ccc(CC2CCc3cc(O)ccc3C2=O)cc1` (stereo not drawn) showed a pIC50 of 4.74.
In turn, `COc1ccc2c(c1)CCC(Cc1ccccc1C)C2=O` (stereo not drawn) showed a pIC50 of 6.05.
Compound `COc1ccc2c(c1)CC/C(=C\c1ccccc1Br)C2=O` showed a pIC50 of 4.00.
As for `COc1ccc2c(c1)CC/C(=C\c1cc(C(F)(F)F)ccc1C(F)(F)F)C2=O`, the negative-log IC50 (pIC50) was less than 4.00.
Regarding `CN(C)c1ccc(/C=C2\CCc3cc(O)ccc3C2=O)cc1`, the pIC50 is less than 4.00.
Take `COc1ccc2c(c1)CC/C(=C\c1ccc(O)cc1)C2=O`: the pIC50 is less than 4.70.
Turning to `CC(=O)N1CCN(c2ccc(OC[C@H]3CO[C@](Cn4ccnc4)(c4ccc(Cl)cc4Cl)O3)cc2)CC1` [KETOCONAZOLE], the pIC50 is 4.70.
